Measurements taken from article PMC9033422 (RSC Advances, 2021).

Tests used:
[1] = test system: human liver cancer cell lines SMMC-7721; experiment: MTT cytotoxicity, SMMC-7721 cells, 24 h; format: cell-based; settings: SMMC-7721, 24 h, read-out: IC50 (μM)/24 h SMMC-7721
Outline: (§1)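 Cells (1 × 10^4 per well, triplicate) were pre-cultured 24 h at 37 °C, then exposed 24 h at 37 °C to test compound at 10, 25, 50, 100 and 200 μg mL−1, with drug-free and DMSO solvent controls. MTT (2 mg mL−1 stock in PBS) was added for 4 h and formazan dissolved in DMSO. A568 was read; inhibition % = (A control − A dosed)/A control × 100.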

[2] = test system: human benign liver cell lines LO2; experiment: MTT cytotoxicity, LO2 cells, 24 h; format: cell-based; settings: L02, 24 h, read-out: IC50 (μM)/24 h LO2
Outline: as §1

[3] = test system: human liver cancer cell lines SMMC-7721; experiment: MTT cytotoxicity of 12a in Fe2+ environment, SMMC-7721 cells, 48 h; format: cell-based; settings: SMMC-7721, 48 h, read-out: IC50 (μM)/48 h SMMC-7721 with Fe2+
Outline: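 Cells at 1 × 10^4 per well, in triplicate, grew 12 h at 37 °C, then 12 h more in medium containing 100 μmol L−1 FeSO4. Medium was replaced with test compound (0.01, 0.1, 1, 10, 25 μg mL−1), with drug-free and DMSO solvent controls, for 48 h at 37 °C. MTT (2 mg mL−1 stock in PBS) was added for 4 h, formazan dissolved in DMSO, and A568 read.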

[4] = test system: human benign colon cell lines CCD18CO; experiment: MTT cytotoxicity of 12a, CCD18CO cells, 48 h; format: cell-based; settings: CCD-18Co, read-out: IC50 (μM)/48 h CCD18CO
Outline: (§2)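 Seeding was 1 × 10^4 cells per well in triplicate, with 24 h pre-culture at 37 °C. No iron supplement was used. Test compound at 0.01, 0.1, 1, 10 and 25 μg mL−1 was given for 48 h at 37 °C, with drug-free and DMSO solvent controls. MTT (2 mg mL−1 stock in PBS) was added for 4 h, centrifuged, formazan dissolved in DMSO, and absorbance read at 568 nm.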

[5] = test system: human benign breast cell lines MCF-10A; experiment: MTT cytotoxicity of 12a, MCF-10A cells, 48 h; format: cell-based; settings: read-out: IC50 (μM)/48 h MCF-10A
Outline: as §2

[6] = test system: human benign prostate cell lines RWPE-1; experiment: MTT cytotoxicity of 12a, RWPE-1 cells, 48 h; format: cell-based; settings: RWPE-1, 48 h, read-out: IC50 (μM)/48 h RWPE-1
Outline: as §2

[7] = test system: MHCC97H cell lines; experiment: Annexin V-FITC/PI flow cytometry apoptosis assay; format: cell-based, human; settings: 48 h
Outline: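 MHCC97H cells were seeded in triplicate and pre-cultured 24 h at 37 °C. Medium was replaced with test compound at 0.01, 1 or 25 μg mL−1, alongside drug-free and DMSO solvent controls, for 48 h at 37 °C. Cells were detached with 0.25% trypsin without EDTA, stained with Annexin V-FITC/PI for 5–15 min at room temperature in the dark, and analysed by flow cytometry. Quadrants: live, early apoptotic, late apoptotic, necrotic.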

C[C@H]1[C@@H](O)O[C@@H]2O[C@@]3(C)CC[C@H]4[C@H](C)CC[C@@H]1[C@@]24OO3 [DHA, Dihydroartemisinin, reference compound]
IC50 [1]: > 700 µM
IC50 [2]: 220 ± 40 µM

COC1OC(=O)C(Cl)=C1N1CCN(CCCCCC[C@H]2CN([C@@H]3OC4O[C@@]5(C)CC[C@H]6[C@H](C)CC[C@@H]([C@H]3C)[C@@]46OO5)CCS2(=O)=O)CC1 (stereo partly drawn) [Hybrid 12a, 3-Chloro-4-(4-(6-((2S)-1,1-dioxido-4-((3R,5aS,6R,8aS,9R,10R,12aR)-3,6,9-trimethyldecahydro-3H-3,12-epoxy[1,2]dioxepino[4,3-i]isochromen-10-yl)thiomorpholin-2-yl)hexyl)piperazin-1-yl)-5-methoxyfuran-2(5H)-one]
IC50 [1]: 30 ± 40 µM
IC50 [2]: 700 ± 20 µM
IC50 [3]: 20 ± 30 µM
IC50 [4]: 60 ± 40 µM
IC50 [5]: 40 ± 40 µM
IC50 [6]: 100 ± 30 µM
percentage of apoptosis ([7]; 0.01 μg mL^−1 (lowest concentration)): 7.67%
percentage of apoptosis ([7]; 25 μg mL^−1 (highest concentration)): 59.76%

CC(C)[C@@H]1CC[C@@H](C)C[C@@H]1O[C@H]1OC(=O)C(Cl)=C1N1CCN(CCCCCC[C@H]2CN([C@@H]3OC4O[C@@]5(C)CC[C@H]6[C@H](C)CC[C@@H]([C@H]3C)[C@@]46OO5)CCS2(=O)=O)CC1 (stereo partly drawn) [Hybrid 12b, (5S)-3-Chloro-4-(4-(6-((2S)-1,1-dioxido-4-((3R,5aS,6R,8aS,9R,10R,12aR)-3,6,9-trimethyldecahydro-3H-3,12-epoxy[1,2]dioxepino[4,3-i]isochromen-10-yl)thiomorpholin-2-yl)hexyl)piperazin-1-yl)-5-(((1S,2S,5R)-2-isopropyl-5-methylcyclohexyl)oxy)furan-2(5H)-one]
IC50 [1]: 320 ± 30 µM
IC50 [2]: 360 ± 30 µM

C[C@H]1[C@H](N2CCS(=O)(=O)[C@@H](CCCCCCN3CCN(C4=C(Cl)C(=O)OC4O[C@H]4CC5CCC4(C)C5(C)C)CC3)C2)O[C@@H]2O[C@@]3(C)CC[C@H]4[C@H](C)CC[C@@H]1[C@@]24OO3 (stereo partly drawn) [Hybrid 12c, 3-Chloro-4-(4-(6-((S)-1,1-dioxido-4-((3R,5aS,6R,8aS,9R,10R,12R,12aR)-3,6,9-trimethyldecahydro-3H-3,12-epoxy[1,2]dioxepino[4,3-i]isochromen-10-yl)thiomorpholin-2-yl)hexyl)piperazin-1-yl)-5-(((2S)-1,7,7-trimethylbicyclo[2.2.1]heptan-2-yl)oxy)furan-2(5H)-one]
IC50 [1]: 70 ± 40 µM
IC50 [2]: 70 ± 30 µM

COC1OC(=O)C(Br)=C1N1CCN(CCCCCC[C@H]2CN([C@@H]3OC4O[C@@]5(C)CC[C@H]6[C@H](C)CC[C@@H]([C@H]3C)[C@@]46OO5)CCS2(=O)=O)CC1 (stereo partly drawn) [Hybrid 12d, 3-Bromo-4-(4-(6-((2S)-1,1-dioxido-4-((3R,5aS,6R,8aS,9R,10R,12aR)-3,6,9-trimethyldecahydro-3H-3,12-epoxy[1,2]dioxepino[4,3-i]isochromen-10-yl)thiomorpholin-2-yl)hexyl)piperazin-1-yl)-5-methoxyfuran-2(5H)-one]
IC50 [1]: 340 ± 20 µM
IC50 [2]: 370 ± 40 µM

CC(C)[C@@H]1CC[C@@H](C)C[C@@H]1O[C@H]1OC(=O)C(Br)=C1N1CCN(CCCCCC[C@H]2CN([C@@H]3OC4O[C@@]5(C)CC[C@H]6[C@H](C)CC[C@@H]([C@H]3C)[C@@]46OO5)CCS2(=O)=O)CC1 (stereo partly drawn) [Hybrid 12e, (5S)-3-Bromo-4-(4-(6-((2S)-1,1-dioxido-4-((3R,5aS,6R,8aS,9R,10R,12aR)-3,6,9-trimethyldecahydro-3H-3,12-epoxy[1,2]dioxepino[4,3-i]isochromen-10-yl)thiomorpholin-2-yl)hexyl)piperazin-1-yl)-5-(((1S,2S,5R)-2-isopropyl-5-methylcyclohexyl)oxy)furan-2(5H)-one]
IC50 [1]: 210 ± 20 µM
IC50 [2]: 330 ± 30 µM

C[C@H]1[C@H](N2CCS(=O)(=O)[C@@H](CCCCCCN3CCN(C4=C(Br)C(=O)O[C@@H]4O[C@H]4CC5CCC4(C)C5(C)C)CC3)C2)O[C@@H]2O[C@@]3(C)CC[C@H]4[C@H](C)CC[C@@H]1[C@@]24OO3 [Hybrid 12f, (5S)-3-Bromo-4-(4-(6-((S)-1,1-dioxido-4-((3R,5aS,6R,8aS,9R,10R,12R,12aR)-3,6,9-trimethyldecahydro-3H-3,12-epoxy[1,2]dioxepino[4,3-i]isochromen-10-yl)thiomorpholin-2-yl)hexyl)piperazin-1-yl)-5-(((2S)-1,7,7-trimethylbicyclo[2.2.1]heptan-2-yl)oxy)furan-2(5H)-one]
IC50 [1]: 220 ± 30 µM
IC50 [2]: 300 ± 30 µM

CC[C@]1(O)C[C@H]2CN(CCc3c([nH]c4ccccc34)[C@@](C(=O)OC)(c3cc4c(cc3OC)N(C=O)[C@H]3[C@@](O)(C(=O)OC)[C@H](OC(C)=O)[C@]5(CC)C=CCN6CC[C@]43[C@@H]65)C2)C1 [VCR, vincristine, reference compound]
IC50 [1]: 270 ± 30 µM
IC50 [2]: 300 ± 20 µM
